Bioassay records as filed in PubChem.
TRPC6 act: mouse TRPC6 channel activation | Q61143 | HEK293-TRPC6 membrane potential dye fluorescence; stronger effect = higher value | B-score at 10 µM | 0.13% of 310,000 active | AID 2550;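 active means B-score of the integrated fluorescence ratio above library mean plus 3 SD, and starting fluorescence ratio within library mean plus 5 SD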;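 further: higher score means more depolarization so channel activation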
Target sequence (Q61143 whole entry, looked up): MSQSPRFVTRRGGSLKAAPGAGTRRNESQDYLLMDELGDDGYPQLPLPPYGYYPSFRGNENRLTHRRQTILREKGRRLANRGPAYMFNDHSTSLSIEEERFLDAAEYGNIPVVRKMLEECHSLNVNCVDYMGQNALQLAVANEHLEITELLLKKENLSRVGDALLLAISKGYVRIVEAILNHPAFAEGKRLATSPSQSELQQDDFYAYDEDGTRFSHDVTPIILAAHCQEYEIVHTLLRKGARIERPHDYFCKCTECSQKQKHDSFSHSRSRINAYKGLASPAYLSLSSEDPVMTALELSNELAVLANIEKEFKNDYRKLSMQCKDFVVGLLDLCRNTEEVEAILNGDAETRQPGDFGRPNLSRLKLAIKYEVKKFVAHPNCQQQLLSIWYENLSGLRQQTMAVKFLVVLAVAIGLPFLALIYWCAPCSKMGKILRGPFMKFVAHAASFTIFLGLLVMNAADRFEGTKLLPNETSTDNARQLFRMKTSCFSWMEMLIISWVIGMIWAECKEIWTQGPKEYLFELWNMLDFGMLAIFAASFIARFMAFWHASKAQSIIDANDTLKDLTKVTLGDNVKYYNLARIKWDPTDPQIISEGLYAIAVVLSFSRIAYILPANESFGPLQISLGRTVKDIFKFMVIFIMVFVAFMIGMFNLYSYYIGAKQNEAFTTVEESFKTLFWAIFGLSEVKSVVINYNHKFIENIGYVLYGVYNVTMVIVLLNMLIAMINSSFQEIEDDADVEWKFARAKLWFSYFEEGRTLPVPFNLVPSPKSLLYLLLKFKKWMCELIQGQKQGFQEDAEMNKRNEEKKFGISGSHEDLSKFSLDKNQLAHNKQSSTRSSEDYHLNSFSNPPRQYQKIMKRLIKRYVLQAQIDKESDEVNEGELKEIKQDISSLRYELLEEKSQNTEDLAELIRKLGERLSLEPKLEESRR
TRPC4 act: activators of mouse TRPC4 channel; AID 2237; HEK293 TRPC4beta/mu-opioid, Fluo4 calcium fluorescence; stronger effect = higher value; Q9QUQ5; 0.49% of 310,000 active; B-score at 10 µM;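 active means B-score above 5 SD of library B-scores, and initial fluorescence ratio not above library mean plus 5 SD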;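 further: positive B-score marks a calcium rise read as TRPC4 activation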
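Test system: HEK293 cells stably co-expressing mouse TRPC4beta and mu-opioid receptor | Schedule: Fluo4 dye loading 45 min at room temperature, 110 s recording | Measured by: Kinetic Fluo4 calcium fluorescence, 5 s baseline at 1 Hz | Evaluation: B score of integrated ratio | Controls: Buffer (low) and maximal DAMGO (high)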
TRPC4 potent: allosteric potentiators of mouse TRPC4 channel. Q9QUQ5. HEK293 TRPC4beta/mu-opioid, DAMGO EC20, Fluo-4 Ca2+ flux; stronger effect = higher value. B-score at 10 µM. 0.42% of 310,000 active. AID 2227;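 active means B-score of calcium response area above 5 SD of library B-scores, with initial fluorescence ratio within 5 SD of library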;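 further: B-score of integrated fluorescence ratio over time as area under calcium response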
TRPC4 inh: TRPC4 (mouse) channel inhibition | B-score at 10 µM | AID 2247 | Q9QUQ5 | HEK293 TRPC4beta/mu-opioid, DAMGO-evoked Fluo4 calcium flux; stronger effect = lower value | 0.39% of 300,000 active;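 active means B-score over 3 SD under the library average, no early fluorescence shift, positive overall ratio signal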
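Assay system: TRPC4beta/mu-opioid receptor HEK293 cell line; compound dosing: single concentration per test compound; detection: Fluo4 Ca2+ flux fluorescence; evaluation: per-well B score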
TRPC6 inh: mouse TRPC6 channel inhibition; B-score at 10 µM; AID 2553; HEK293-TRPC6, membrane potential dye, ACh-evoked depolarization; stronger effect = lower value; 1.1% of 310,000 active; Q61143;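 active means B-score under library mean minus 3 SD, initial fluorescence not abnormally high, positive integrated signal ratio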;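 further: B-score derived from integrated fluorescence ratio over the kinetic read; more negative B-score means stronger inhibition of depolarization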
Kir21 inh: inhibitors of mouse Kir2.1 inward-rectifier potassium channel; P35561; HEK293-Kir2.1, FluxOR thallium flux fluorescence; stronger effect = lower value; B-score at 10 µM; 0.85% of 310,000 active;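 active means fluorescence ratio B-score at or below minus 3 SD of library scores, with starting-brightness B-score within 2 SD, cut at about -4.2 in these data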;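 further: channel flux triggered by added potassium and thallium sulfate stimulus; B-score of peak minus minimum fluorescence over baseline after thallium stimulus; more negative B-score means stronger Kir2.1 block with less thallium influx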
An asterisk follows results filed as active; i = inactive. Compounds with a hit are over-represented: about 2.9% of the library has one in this group of screens.

SMILES | TRPC6 act | TRPC4 act | TRPC4 potent | TRPC4 inh | TRPC6 inh | Kir21 inh
COc1ccc(C2=NN(C(=O)c3ccccc3)C(c3ccc(OC)c(OC)c3)C2)c(O)c1 (stereo not given) | i | i | i | -7* | i | -0.76
CCOC(=O)c1c(NC(C)=O)sc2c(OCC(O)CNC(C)(C)C)c(Br)ccc12 (stereo not given) | i | i | i | i | i | -6.1*
O=C(N/N=C/c1cccc(Oc2ccccc2)c1)c1cc[n+]([O-])cc1 | i | i | i | i | i | 2.4
COCCNC(=O)CSc1nnc(CCCN2C(=O)c3cccc4cccc(c34)C2=O)n1-c1ccccc1 | i | i | i | i | i | 0.01
CCCCn1c(=NC(=O)c2cccnc2)c(C(=O)OCC)cc2c(=O)n3ccccc3nc21 | i | i | 46* | i | i | 3.2
O=C(COC(=O)C12CC3CC(CC(C3)C1)C2)Nc1nccs1 | i | i | i | i | i | 0.09
CC(=O)/C=C1/C(=O)Nc2ccccc21 | i | i | i | -5* | i | -5.2*
O=S(=O)(Nc1cccc(-c2ccc3nncn3n2)c1)c1cc(F)ccc1F | i | i | i | i | i | 0.63
Cc1cc(NC(=O)Cn2c(=O)n(CCCCC(=O)NC3CCN(Cc4ccccc4)CC3)c(=O)c3ccccc32)n[nH]1 | i | i | 11* | i | i | 0.72
O=C(CCCN1CCOCC1)c1ccc2c(c1)OCCO2 | i | i | i | i | i | 0.76
CCCCN(CC)S(=O)(=O)c1ccc(C(=O)Nc2nnc(-c3cccs3)o2)cc1 | i | 67* | i | i | i | 1.1
CSc1ccc(S(=O)(=O)N2CCC(C(=O)NCC3CCCO3)CC2)cc1 (stereo not given) | i | i | i | i | i | 0.91
CN(C)CCCn1cnc2c1c(=O)[nH]c(=O)n2Cc1ccccc1 | i | i | i | i | i | 0.4
CCc1ccc(-c2nc(SCC(=O)N(C)C3CCS(=O)(=O)C3)n[nH]2)cc1 (stereo not given) | i | i | i | i | i | -0.33
CCCCCOc1ccc2oc(=O)c3c(c2c1)CCCN3C(=O)CN1CCCC(C(=O)OCC)C1 (stereo not given) | i | i | 33* | i | i | -0.37
COCCn1c(SCc2ccc(F)cc2)nc2ccccc2c1=O | i | i | i | -6* | i | -0.08
COc1ccc(C2=NOC(Cn3nc(C(=O)NCc4ccccc4OC)cc3-c3ccccc3)C2)cc1 (stereo not given) | i | i | i | i | i | -0.47
CN1CCCN(C(=O)c2cccc(Cl)c2)CC1 | i | i | i | i | i | 1.7
O=C(CSCc1cccc(Cl)c1)Nc1ccccc1-c1ccccc1 | i | i | i | i | i | -5.7*
CCn1cc(C(=O)OCc2cccc(Br)c2)c(=O)c2ccc(C)nc21 | i | i | i | i | i | 1.9
COc1ccc(CNCc2ccc3ccccc3c2)c(OC)c1 | i | i | i | i | i | -8.5*
Cc1oc(-c2cc(F)cc(F)c2)nc1CN1CCSCC1 | i | i | i | i | i | 0.87
C=CCn1c(CSc2nc3ccccc3s2)nnc1SCC(=O)NCc1ccccc1 | i | i | i | i | i | -5.2*
COc1ccc(NC(=O)CCc2nnc3ccc(N4CCN(c5cccc(OC)c5)CC4)nn23)cc1 | i | i | i | i | i | -0.57
COc1ccccc1N1CCN(C(c2cccs2)C(C)NC(=O)c2cccs2)CC1 (stereo not given) | i | 84* | i | i | i | 0.17
SMILES | TRPC6 act | TRPC4 act | TRPC4 potent | TRPC4 inh | TRPC6 inh | Kir21 inh
NC1=NC2(CCCCC2)n2c(nc3ccccc32)N1 | i | i | i | i | i | -0.05
Cn1c(=O)[nH]c(=O)c2c1nc(CN1CCN(c3cccc(Cl)c3)CC1)n2Cc1ccccc1Cl | i | i | i | i | i | -0.2
O=C1NCC2(CCN(CCc3ccccc3)CC2)O1 | i | i | i | i | i | -0.65
CCC(C)C1Nc2ccc(C(=O)NCCc3ccc(OC)c(OC)c3)cc2NC1=O (stereo not given) | i | i | i | i | i | 0.51
Cc1sc(NC(=O)CN2CCN(c3ccccn3)CC2)c(C#N)c1C | i | i | i | i | i | -4.5*
O=C(NC1CCN(Cc2ccccc2)CC1)c1cccc(OC(F)F)c1 | i | i | i | i | i | -0.63
CCCC/C(O)=C1\C(=O)CCCC1=NCCc1c(C)[nH]c2ccccc12 | i | i | i | i | i | -4.4*
CCc1ccc2[nH]c(=O)c(CN(Cc3ccccc3)C(=O)Nc3ccccc3OC)cc2c1 | i | i | i | i | i | -0.01
CCCN1CCN(CC(O)COC(c2ccc(OC)cc2)c2ccc(OC)cc2)CC1 (stereo not given) | i | i | i | i | i | 1
Oc1ccccc1CN(Cc1ccco1)CC(O)COCc1ccc(Cl)cc1 (stereo not given) | i | i | i | i | i | -0.85
COc1ccc(/C=C/C(=O)Oc2cc(O)cc(O)c2)cc1 | i | i | i | -7* | i | -0.67
Cc1cc(NC(=O)Nc2cccc(Cl)c2)n(-c2ccccn2)n1 | i | i | i | i | -5.2* | 1
Cc1cccc(OCC(=O)Nc2cc(S(=O)(=O)N3CCCCC3)ccc2N2CCN(C)CC2)c1 | i | i | 11* | i | i | -0.03
CN(Cc1ccccc1)C(=O)c1oc(=O)c2ccccc2c1-c1ccccc1 | i | i | 16* | i | i | -1
COc1ccccc1C(=O)NN=C1CCN(Cc2ccccc2)CC1 | i | i | i | i | i | 1.2
COc1ccc(NC(=O)c2cc(C)on2)cc1 | i | i | i | i | i | 0.12
CC(C)CN(CC(C)C)c1nc(N)c(C#N)c(CC#N)c1C#N | i | i | i | -6* | i | -2.2
O=C(N/N=C/c1ccc([N+](=O)[O-])s1)c1ccccc1Br | i | i | i | i | i | 0.06
CCN1CCN(Cc2nc3c(c(=O)[nH]c(=O)n3C)n2Cc2ccccc2Cl)CC1 | i | i | 28* | i | i | 1.7
COc1ccc(S(=O)(=O)N2CCC(C(=O)NCCCc3ccccc3)CC2)cc1 | i | i | i | i | i | -0.44
Cc1cc(NC(=O)CN2CCc3ccccc3C2)nc2c1c(=O)oc1ccccc12 | i | 98* | i | i | i | -1.7
